Reference: ChEMBL document CHEMBL5058577, “EUbOPEN Chemogenomics Library 2 (Multiplex)” (2022)

Test system: Fibroblast
Assay: Multiplex assay against human fibroblast
Type: toxicity, cell-based
Outline: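 Cells were classed with CellPathfinder machine-learning gating, first as Hoechst high-intensity objects or normal cells, then (normal cells) as healthy, pyknosed or fragmented nuclei, and finally (pyknosed cells) as mitotic or apoptotic. Staining of live cells at seeding used Hoechst33342, BioTracker Green Microtubule Cytoskeleton Dye, MitoTracker Red and Annexin V Alexa Fluor 680, with imaging on a CQ1 microscope at 37°C and 5% CO2 after compound addition. Tubulin, mitochondrial-mass and membrane-permeability phenotypes are per cents of healthy-nucleus cells.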

[1] = 12 h, 1 µM, compound concentration 1 uM, replicate 1
[2] = 12 h, 1 µM, compound concentration 1 uM, replicate 2
[3] = 12 h, 10 µM, compound concentration 10 uM, replicate 1
[4] = 12 h, 10 µM, compound concentration 10 uM, replicate 2
[5] = 24 h, 1 µM, compound concentration 1 uM, replicate 1
[6] = 24 h, 1 µM, compound concentration 1 uM, replicate 2
[7] = 24 h, 10 µM, compound concentration 10 uM, replicate 1
[8] = 24 h, 10 µM, compound concentration 10 uM, replicate 2
[9] = 48 h, 1 µM, compound concentration 1 uM, replicate 1
[10] = 48 h, 1 µM, compound concentration 1 uM, replicate 2
[11] = 48 h, 10 µM, compound concentration 10 uM, replicate 1
[12] = 48 h, 10 µM, compound concentration 10 uM, replicate 2

COc1cc(Nc2ncc3c(n2)-c2ccc(Cl)cc2C(c2c(F)cccc2OC)=NC3)ccc1C(=O)O [ALISERTIB]
Population Apoptotic (%) [1]: 39%
Population Fragmented Nuclei (%) [1]: 11%
Population Healthy Nuclei (%) [1]: 66%
Population Hoechst High Intensity Objects (%) [1]: 1%
Population Membrane Permeable-Phenotype (%) [1]: 2%
Population Mitochondria Different-Phenotype (%) [1]: 4%
Population Mitotic Cells (%) [1]: 60%
Population Normal (%) [1]: 98%
Population Pyknosed Nuclei (%) [1]: 21%
Population Tubulin-Different-Phenotype (%) [1]: 23%
Population Apoptotic (%) [2]: 42%
Population Fragmented Nuclei (%) [2]: 18%
Population Healthy Nuclei (%) [2]: 47%
Population Hoechst High Intensity Objects (%) [2]: 8%
Population Membrane Permeable-Phenotype (%) [2]: 7%
Population Mitochondria Different-Phenotype (%) [2]: 7%
Population Mitotic Cells (%) [2]: 57%
Population Normal (%) [2]: 91%
Population Pyknosed Nuclei (%) [2]: 33%
Population Tubulin-Different-Phenotype (%) [2]: 41%
Population Apoptotic (%) [3]: 56%
Population Fragmented Nuclei (%) [3]: 28%
Population Healthy Nuclei (%) [3]: 47%
Population Hoechst High Intensity Objects (%) [3]: 13%
Population Membrane Permeable-Phenotype (%) [3]: 1%
Population Mitochondria Different-Phenotype (%) [3]: 22%
Population Mitotic Cells (%) [3]: 43%
Population Normal (%) [3]: 86%
Population Pyknosed Nuclei (%) [3]: 24%
Population Tubulin-Different-Phenotype (%) [3]: 69%
Total Cell Count [3]: 209
Population Apoptotic (%) [4]: 48%
Population Fragmented Nuclei (%) [4]: 35%
Population Healthy Nuclei (%) [4]: 30%
Population Hoechst High Intensity Objects (%) [4]: 8%
Population Membrane Permeable-Phenotype (%) [4]: 4%
Population Mitochondria Different-Phenotype (%) [4]: 16%
Population Mitotic Cells (%) [4]: 51%
Population Normal (%) [4]: 91%
Population Pyknosed Nuclei (%) [4]: 33%
Population Tubulin-Different-Phenotype (%) [4]: 64%
Total Cell Count [4]: 89
Population Apoptotic (%) [5]: 36%
Population Fragmented Nuclei (%) [5]: 12%
Population Healthy Nuclei (%) [5]: 69%
Population Hoechst High Intensity Objects (%) [5]: 2%
Population Membrane Permeable-Phenotype (%) [5]: 2%
Population Mitochondria Different-Phenotype (%) [5]: 6%
Population Mitotic Cells (%) [5]: 63%
Population Normal (%) [5]: 97%
Population Pyknosed Nuclei (%) [5]: 18%
Population Tubulin-Different-Phenotype (%) [5]: 28%
Total Cell Count [5]: 123
Population Apoptotic (%) [6]: 48%
Population Fragmented Nuclei (%) [6]: 26%
Population Healthy Nuclei (%) [6]: 47%
Population Hoechst High Intensity Objects (%) [6]: 4%
Population Membrane Permeable-Phenotype (%) [6]: 4%
Population Mitotic Cells (%) [6]: 51%
Population Normal (%) [6]: 95%
Population Pyknosed Nuclei (%) [6]: 26%
Population Tubulin-Different-Phenotype (%) [6]: 47%
Population Apoptotic (%) [7]: 64%
Population Fragmented Nuclei (%) [7]: 29%
Population Healthy Nuclei (%) [7]: 44%
Population Hoechst High Intensity Objects (%) [7]: 13%
Population Membrane Permeable-Phenotype (%) [7]: 1%
Population Mitochondria Different-Phenotype (%) [7]: 24%
Population Mitotic Cells (%) [7]: 35%
Population Normal (%) [7]: 86%
Population Pyknosed Nuclei (%) [7]: 25%
Population Tubulin-Different-Phenotype (%) [7]: 68%
Total Cell Count [7]: 191
Population Apoptotic (%) [8]: 56%
Population Fragmented Nuclei (%) [8]: 45%
Population Healthy Nuclei (%) [8]: 36%
Population Hoechst High Intensity Objects (%) [8]: 5%
Population Membrane Permeable-Phenotype (%) [8]: 0%
Population Mitochondria Different-Phenotype (%) [8]: 9%
Population Mitotic Cells (%) [8]: 43%
Population Normal (%) [8]: 94%
Population Pyknosed Nuclei (%) [8]: 18%
Population Tubulin-Different-Phenotype (%) [8]: 71%
Total Cell Count [8]: 93
Population Apoptotic (%) [9]: 57%
Population Fragmented Nuclei (%) [9]: 15%
Population Healthy Nuclei (%) [9]: 65%
Population Hoechst High Intensity Objects (%) [9]: 5%
Population Membrane Permeable-Phenotype (%) [9]: 4%
Population Mitochondria Different-Phenotype (%) [9]: 5%
Population Mitotic Cells (%) [9]: 42%
Population Normal (%) [9]: 94%
Population Pyknosed Nuclei (%) [9]: 19%
Population Tubulin-Different-Phenotype (%) [9]: 32%
Total Cell Count [9]: 115
Population Apoptotic (%) [10]: 38%
Population Fragmented Nuclei (%) [10]: 33%
Population Healthy Nuclei (%) [10]: 42%
Population Membrane Permeable-Phenotype (%) [10]: 7%
Population Mitotic Cells (%) [10]: 61%
Population Pyknosed Nuclei (%) [10]: 24%
Population Tubulin-Different-Phenotype (%) [10]: 54%
Population Apoptotic (%) [11]: 84%
Population Fragmented Nuclei (%) [11]: 38%
Population Healthy Nuclei (%) [11]: 35%
Population Hoechst High Intensity Objects (%) [11]: 23%
Population Membrane Permeable-Phenotype (%) [11]: 5%
Population Mitochondria Different-Phenotype (%) [11]: 37%
Population Mitotic Cells (%) [11]: 15%
Population Normal (%) [11]: 76%
Population Pyknosed Nuclei (%) [11]: 26%
Population Tubulin-Different-Phenotype (%) [11]: 80%
Total Cell Count [11]: 188
Population Apoptotic (%) [12]: 66%
Population Fragmented Nuclei (%) [12]: 37%
Population Healthy Nuclei (%) [12]: 51%
Population Hoechst High Intensity Objects (%) [12]: 8%
Population Membrane Permeable-Phenotype (%) [12]: 2%
Population Mitochondria Different-Phenotype (%) [12]: 15%
Population Mitotic Cells (%) [12]: 33%
Population Normal (%) [12]: 91%
Population Pyknosed Nuclei (%) [12]: 11%
Population Tubulin-Different-Phenotype (%) [12]: 65%
Total Cell Count [12]: 85

O=c1nc2[nH]c3ccccc3nc-2c(=O)[nH]1 [ALLOXAZINE]
Population Apoptotic (%) [1]: 56%
Population Fragmented Nuclei (%) [1]: 16%
Population Healthy Nuclei (%) [1]: 67%
Population Hoechst High Intensity Objects (%) [1]: 5%
Population Membrane Permeable-Phenotype (%) [1]: 0%
Population Mitochondria Different-Phenotype (%) [1]: 2%
Population Mitotic Cells (%) [1]: 43%
Population Normal (%) [1]: 94%
Population Pyknosed Nuclei (%) [1]: 16%
Population Tubulin-Different-Phenotype (%) [1]: 23%
Total Cell Count [1]: 193
Population Apoptotic (%) [2]: 37%
Population Fragmented Nuclei (%) [2]: 26%
Population Healthy Nuclei (%) [2]: 50%
Population Hoechst High Intensity Objects (%) [2]: 3%
Population Membrane Permeable-Phenotype (%) [2]: 6%
Population Mitochondria Different-Phenotype (%) [2]: 3%
Population Mitotic Cells (%) [2]: 62%
Population Normal (%) [2]: 96%
Population Pyknosed Nuclei (%) [2]: 23%
Population Tubulin-Different-Phenotype (%) [2]: 33%
Total Cell Count [2]: 131
Population Apoptotic (%) [3]: 33%
Population Fragmented Nuclei (%) [3]: 23%
Population Healthy Nuclei (%) [3]: 60%
Population Hoechst High Intensity Objects (%) [3]: 4%
Population Membrane Permeable-Phenotype (%) [3]: 3%
Population Mitochondria Different-Phenotype (%) [3]: 5%
Population Mitotic Cells (%) [3]: 66%
Population Normal (%) [3]: 95%
Population Pyknosed Nuclei (%) [3]: 15%
Population Tubulin-Different-Phenotype (%) [3]: 23%
Total Cell Count [3]: 158
Population Apoptotic (%) [4]: 41%
Population Fragmented Nuclei (%) [4]: 41%
Population Healthy Nuclei (%) [4]: 38%
Population Hoechst High Intensity Objects (%) [4]: 1%
Population Mitochondria Different-Phenotype (%) [4]: 15%
Population Mitotic Cells (%) [4]: 58%
Population Normal (%) [4]: 98%
Population Pyknosed Nuclei (%) [4]: 20%
Population Tubulin-Different-Phenotype (%) [4]: 57%
Total Cell Count [4]: 86
Population Apoptotic (%) [5]: 52%
Population Fragmented Nuclei (%) [5]: 17%
Population Healthy Nuclei (%) [5]: 69%
Population Hoechst High Intensity Objects (%) [5]: 3%
Population Membrane Permeable-Phenotype (%) [5]: 0%
Population Mitochondria Different-Phenotype (%) [5]: 2%
Population Mitotic Cells (%) [5]: 47%
Population Normal (%) [5]: 96%
Population Pyknosed Nuclei (%) [5]: 12%
Population Tubulin-Different-Phenotype (%) [5]: 21%
Total Cell Count [5]: 190
Population Apoptotic (%) [6]: 36%
Population Fragmented Nuclei (%) [6]: 31%
Population Healthy Nuclei (%) [6]: 41%
Population Hoechst High Intensity Objects (%) [6]: 4%
Population Membrane Permeable-Phenotype (%) [6]: 2%
Population Mitochondria Different-Phenotype (%) [6]: 0%
Population Mitotic Cells (%) [6]: 63%
Population Normal (%) [6]: 95%
Population Pyknosed Nuclei (%) [6]: 27%
Population Tubulin-Different-Phenotype (%) [6]: 31%
Total Cell Count [6]: 114
Population Apoptotic (%) [7]: 47%
Population Fragmented Nuclei (%) [7]: 19%
Population Healthy Nuclei (%) [7]: 64%
Population Hoechst High Intensity Objects (%) [7]: 3%
Population Membrane Permeable-Phenotype (%) [7]: 0%
Population Mitochondria Different-Phenotype (%) [7]: 2%
Population Mitotic Cells (%) [7]: 52%
Population Normal (%) [7]: 96%
Population Pyknosed Nuclei (%) [7]: 15%
Population Tubulin-Different-Phenotype (%) [7]: 22%
Total Cell Count [7]: 153
Population Apoptotic (%) [8]: 64%
Population Fragmented Nuclei (%) [8]: 45%
Population Healthy Nuclei (%) [8]: 32%
Population Mitochondria Different-Phenotype (%) [8]: 7%
Population Mitotic Cells (%) [8]: 35%
Population Pyknosed Nuclei (%) [8]: 21%
Population Tubulin-Different-Phenotype (%) [8]: 50%
Total Cell Count [8]: 82
Population Apoptotic (%) [9]: 71%
Population Fragmented Nuclei (%) [9]: 14%
Population Healthy Nuclei (%) [9]: 72%
Population Hoechst High Intensity Objects (%) [9]: 9%
Population Membrane Permeable-Phenotype (%) [9]: 0%
Population Mitochondria Different-Phenotype (%) [9]: 1%
Population Mitotic Cells (%) [9]: 28%
Population Normal (%) [9]: 90%
Population Pyknosed Nuclei (%) [9]: 13%
Population Tubulin-Different-Phenotype (%) [9]: 23%
Total Cell Count [9]: 178
Population Apoptotic (%) [10]: 39%
Population Fragmented Nuclei (%) [10]: 30%
Population Healthy Nuclei (%) [10]: 48%
Population Hoechst High Intensity Objects (%) [10]: 3%
Population Membrane Permeable-Phenotype (%) [10]: 9%
Population Mitotic Cells (%) [10]: 60%
Population Normal (%) [10]: 96%
Population Pyknosed Nuclei (%) [10]: 20%
Population Tubulin-Different-Phenotype (%) [10]: 56%
Total Cell Count [10]: 114
Population Apoptotic (%) [11]: 55%
Population Fragmented Nuclei (%) [11]: 26%
Population Healthy Nuclei (%) [11]: 61%
Population Hoechst High Intensity Objects (%) [11]: 6%
Population Membrane Permeable-Phenotype (%) [11]: 2%
Population Mitochondria Different-Phenotype (%) [11]: 3%
Population Mitotic Cells (%) [11]: 44%
Population Normal (%) [11]: 93%
Population Pyknosed Nuclei (%) [11]: 11%
Population Tubulin-Different-Phenotype (%) [11]: 29%
Total Cell Count [11]: 164
Population Apoptotic (%) [12]: 45%
Population Fragmented Nuclei (%) [12]: 49%
Population Healthy Nuclei (%) [12]: 36%
Population Hoechst High Intensity Objects (%) [12]: 2%
Population Membrane Permeable-Phenotype (%) [12]: 3%
Population Mitochondria Different-Phenotype (%) [12]: 17%
Population Mitotic Cells (%) [12]: 54%
Population Normal (%) [12]: 97%
Population Pyknosed Nuclei (%) [12]: 13%
Population Tubulin-Different-Phenotype (%) [12]: 51%
Total Cell Count [12]: 81
